Reference: ChEMBL document CHEMBL2311407, “Design and synthesis of diazatricyclodecane agonists of the G-protein-coupled receptor 119” (J Med Chem, 2013)
In brackets after ≈: the same amount, converted by molar mass.

Experiments:
[1] = Half life in Beagle dog at 3 mg/kg, po administered as spray dried dispersion; type: ADME, organism-based, Canis lupus familiaris; design: dose 3 mg/kg, route oral; conditions: in vivo
How it was run: (§1)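 Male beagle dogs were dosed po at 3 mg/kg, 0.6 mL/kg, as 25% spray dried dispersion in 20 mM Tris buffer with 0.5% methylcellulose + 0.5% HPMCAS-HF, pH 7.4. Plasma concentrations are total drug. Values are the mean of two animals. F is calculated against 1 mg/kg iv dog data.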

[2] = AUC in Sprague-Dawley rat at 30 mg/kg, po administered as spray dried dispersion; type: ADME, organism-based; design: dose 30 mg/kg, route oral; conditions: plasma
How it was run: (§2)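 Rats were dosed po at 0.6 mL/kg with a 25% amorphous spray dried dispersion (with HPMCAS-HF) in 20 mM Tris buffer with 0.5% methylcellulose + 0.5% HPMCAS-HF, pH 7.4. Plasma concentrations are total drug. Data are mean ± SD of three animals. F is based on 1 mg/kg rat iv data.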

[3] = AUC in Sprague-Dawley rat at 3 mg/kg, po administered as spray dried dispersion; type: ADME, organism-based; design: dose 3 mg/kg, route oral; conditions: plasma; how it was run: as §2
[4] = Clearance in Beagle dog at 1 mg/kg, iv; type: ADME, organism-based, Canis lupus familiaris; design: dose 1 mg/kg, route intravenous; conditions: in vivo
How it was run: (§3)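 Male beagle dogs received 1 mg/kg iv at 2 mL/kg in 5% dimethylacetamide/75% PEG200/20% (30% SBE-CD). Plasma concentrations are total drug. Values are the mean of two animals.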

[5] = Fraction unbound in Sprague-Dawley rat plasma; type: ADME, cell-free
[6] = AUC in Beagle dog at 1 mg/kg, iv; type: ADME, organism-based, Canis lupus familiaris; design: dose 1 mg/kg, route intravenous; conditions: plasma; how it was run: as §3
[7] = Oral bioavailability in Beagle dog at 30 mg/kg administered as spray dried dispersion; type: ADME, organism-based, Canis lupus familiaris; conditions: in vivo
How it was run: (§4)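 Oral gavage in male beagle dogs at 10, 30 or 100 mg/kg, 5 mL/kg, as 25% spray dried dispersion in 20 mM Tris buffer in 0.5% methylcellulose and 0.5% HPMCAS-HF, pH 7.4. Plasma concentrations are total drug. Values are the mean of two animals. F is based on 1 mg/kg iv dog data.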

[8] = Cmax in Sprague-Dawley rat at 30 mg/kg, po administered as spray dried dispersion; type: ADME, organism-based; design: dose 30 mg/kg, route oral; conditions: in vivo; how it was run: as §2
[9] = Thermodynamic solubility of the compound in PBS at pH 1.2; type: physicochemical; conditions: read-out: Therm_solubility
[10] = Thermodynamic solubility of the compound in PBS at pH 7.4; type: physicochemical; conditions: read-out: Therm_solubility
[11] = Cmax in Beagle dog at 30 mg/kg, po administered as spray dried dispersion; type: ADME, organism-based, Canis lupus familiaris; design: dose 30 mg/kg, route oral; conditions: in vivo; how it was run: as §4
[12] = Oral bioavailability in Sprague-Dawley rat at 3 mg/kg administered in 0.5% methylcellulose; type: ADME, organism-based; conditions: in vivo
How it was run: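 Rats were dosed orally at 3 mg/kg in 0.5% methylcellulose. Plasma concentrations are total drug. Data are mean ± SD of three animals. F is based on 1 mg/kg rat iv PK.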

[13] = Tmax in Sprague-Dawley rat at 30 mg/kg, po dosing of milled material in 0.5% methylcellulose; type: ADME, organism-based; design: dose 30 mg/kg, route oral; conditions: in vivo
How it was run: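 Nanomilled material (about 190 nm after milling) was suspended in 0.5% methylcellulose and dosed orally to rats. Plasma concentrations are reported as total drug. Values are mean ± SD from three animals.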

[14] = Cmax in Beagle dog at 1 mg/kg, iv; type: ADME, organism-based, Canis lupus familiaris; design: dose 1 mg/kg, route intravenous; conditions: in vivo; how it was run: as §3
[15] = Cmax in Sprague-Dawley rat at 3 mg/kg, po administered as spray dried dispersion; type: ADME, organism-based; design: dose 3 mg/kg, route oral; conditions: in vivo; how it was run: as §2
[16] = Half life in Sprague-Dawley rat at 1 mg/kg, iv; type: ADME, organism-based; design: dose 1 mg/kg, route intravenous; conditions: in vivo
How it was run: (§5)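 Rats received 1 mg/kg iv in 10% N-methylpyrrolidone and 90% of a 30% SBE-CD solution. Plasma concentrations are total drug. Data are mean ± SD of three animals.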

[17] = Cmax in Beagle dog at 10 mg/kg, po administered as spray dried dispersion; type: ADME, organism-based, Canis lupus familiaris; design: dose 10 mg/kg, route oral; conditions: in vivo; how it was run: as §4
[18] = Volume of distribution at steady state in Sprague-Dawley rat at 1 mg/kg, iv; type: ADME, organism-based; design: dose 1 mg/kg, route intravenous; conditions: in vivo, read-out: Vdss
How it was run: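 Rats received an iv dose of 1 mpk in a vehicle of 10% N-methylpyrrolidone and 90% SBE-CD solution prepared at 30%. Plasma concentrations are total drug. Values are mean ± SD from three animals.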

[19] = Apparent intrinsic clearance in human liver microsomes; type: ADME, Microsome; conditions: read-out: CLH(app)
[20] = Oral bioavailability in Beagle dog at 10 mg/kg administered as spray dried dispersion; type: ADME, organism-based, Canis lupus familiaris; conditions: in vivo; how it was run: as §4
[21] = Tmax in Beagle dog at 3 mg/kg, po administered as spray dried dispersion; type: ADME, organism-based, Canis lupus familiaris; design: dose 3 mg/kg, route oral; conditions: in vivo; how it was run: as §1
[22] = Oral bioavailability in Beagle dog at 3 mg/kg administered as spray dried dispersion; type: ADME, organism-based, Canis lupus familiaris; conditions: in vivo; how it was run: as §1
[23] = AUC in Beagle dog at 100 mg/kg, po administered as spray dried dispersion; type: ADME, organism-based, Canis lupus familiaris; design: dose 100 mg/kg, route oral; conditions: plasma; how it was run: as §4
[24] = Fraction unbound in Beagle dog plasma; type: ADME, cell-free, Canis lupus familiaris
[25] = AUC in Beagle dog at 30 mg/kg, po administered as spray dried dispersion; type: ADME, organism-based, Canis lupus familiaris; design: dose 30 mg/kg, route oral; conditions: plasma; how it was run: as §4
[26] = Clearance in Sprague-Dawley rat at 1 mg/kg, iv; type: ADME, organism-based; design: dose 1 mg/kg, route intravenous; conditions: in vivo; how it was run: as §5

half-life [1]: 20 h
AUC [2]: 49100 ng·h/mL
AUC [3]: 6140 ng·h/mL
clearance [4]: 1.74 mL/min/kg
fraction unbound [5]: 0.01
AUC [6]: 4730 ng·h/mL
bioavailability [7]: 54%
Cmax [8]: 3490 ng/mL
solubility thermodynamic [9]: 4.8 µg/mL (≈ 9.48 µM)
solubility thermodynamic [10]: 0.7 µg/mL (≈ 1.38 µM)
Cmax [11]: 3750 ng/mL
bioavailability [12]: 7.6%
Tmax [13]: 6 h
Cmax [14]: 515 ng/mL
Cmax [15]: 484 ng/mL
half-life [16]: 4.34 h
Cmax [17]: 1950 ng/mL
Vd [18]: 3.96 L/kg
CLint scaled [19]: < 9.5 mL/min/kg
bioavailability [20]: 87%
Tmax [21]: 1 h
bioavailability [22]: 60%
AUC [23]: 151000 ng·h/mL
fraction unbound [24]: 0.014
AUC [25]: 76800 ng·h/mL
clearance [26]: 13.2 mL/min/kg
SMILES: Cc1c(Oc2ccc(-n3cnnn3)cc2F)ncnc1N1C2CC3CC1CC(C2)N3C(=O)OC1(C)CC1
